Assay results from different studies.
Each line is one published result; the experiments were not run side by side.
Target: Serine/threonine-protein kinase MARK2 (MARK2, Homo sapiens, UniProt Q7KZI7)

C1=C/COCc2cc(ccc2OCCN2CCCC2)Nc2nccc(n2)-c2cccc(c2)COC/1 — remaining binding (binding; 0.1 µM): 66%
COc1ccc2oc(-c3ccc4nc(N)oc4c3)c/c(=N\c3ccccc3NC(=O)CCN)c2c1 — remaining binding (binding; 1 µM): 97%
C=CC(=O)N1CCC[C@@H](n2nc(-c3ccc(Oc4ccccc4)cc3)c3c(N)ncnc32)C1 — inhibition (enzyme activity, inhibitor; 1 µM): 10%
Cc1cc(O)c(-c2ccc([C@@H](C)CN(C)C)cc2)c2c1[nH]c(=O)c1sccc12 — inhibition (enzyme activity, inhibitor; 0.1 µM): 4.31%
Cc1ccc(NC(=O)c2ccnc(C(F)(F)F)c2)cc1-c1cc(OCCO)nc(N2CCOCC2)c1 — remaining binding (binding; 1 µM): 99%
CCCCC(=O)Nc1ccc(-c2ccc3ncn(CCC)c(=O)c3c2)cn1 — remaining binding (binding, competition with immobilised ligand; 0.5 µM): 92%
COc1ccc2[nH]c3c4[nH]c5ccc(OC)cc5c4c4c(c3c2c1)C(=O)NC4=O — remaining binding (binding; 1 µM): 71%
C=CC(=O)N1CCC([C@@H]2CCNc3c(C(N)=O)c(-c4ccc(Oc5ccccc5)cc4)nn32)CC1 — inhibition (enzyme activity, inhibitor; 1 µM): 0%
